Assay results as given in ChEMBL document CHEMBL4480426, “Novel multi-target directed ligands based on annelated xanthine scaffold with aromatic substituents acting on adenosine receptor and monoamine oxidase B. Synthesis, in vitro and in silico studies” (Bioorg Med Chem, 2019).

What was measured:
Adenosine receptor A1 [1] = biological target: T1, Adenosine receptor A1 (Rattus norvegicus, UniProt P25099); experiment: Displacement of [3H]CCPA from adenosine A1 receptor in rat brain cortical membranes; assay type: cell membranes
T1 sequence (P25099 whole entry): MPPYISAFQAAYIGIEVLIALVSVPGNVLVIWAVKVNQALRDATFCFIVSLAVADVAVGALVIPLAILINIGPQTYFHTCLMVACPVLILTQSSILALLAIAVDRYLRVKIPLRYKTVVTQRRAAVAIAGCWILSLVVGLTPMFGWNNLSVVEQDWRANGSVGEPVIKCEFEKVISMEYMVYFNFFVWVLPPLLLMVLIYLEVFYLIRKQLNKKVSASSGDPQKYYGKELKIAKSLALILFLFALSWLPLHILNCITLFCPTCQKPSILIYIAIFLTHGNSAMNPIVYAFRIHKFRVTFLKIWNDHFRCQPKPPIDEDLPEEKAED

Adenosine receptor A2a = Adenosine receptor A2a (Homo sapiens, UniProt P29274); experiment: Displacement of [3H]MSX2 from recombinant human adenosine A2a receptor expressed in HEK293 cells; assay type: cell-based
Adenosine receptor A2b = biological target: T2, Adenosine receptor A2b (Homo sapiens, UniProt P29275); experiment: Displacement of [3H]PSB603 from recombinant human adenosine A2b receptor expressed in HEK293 cells; assay type: cell-based
T2 sequence (P29275 whole entry): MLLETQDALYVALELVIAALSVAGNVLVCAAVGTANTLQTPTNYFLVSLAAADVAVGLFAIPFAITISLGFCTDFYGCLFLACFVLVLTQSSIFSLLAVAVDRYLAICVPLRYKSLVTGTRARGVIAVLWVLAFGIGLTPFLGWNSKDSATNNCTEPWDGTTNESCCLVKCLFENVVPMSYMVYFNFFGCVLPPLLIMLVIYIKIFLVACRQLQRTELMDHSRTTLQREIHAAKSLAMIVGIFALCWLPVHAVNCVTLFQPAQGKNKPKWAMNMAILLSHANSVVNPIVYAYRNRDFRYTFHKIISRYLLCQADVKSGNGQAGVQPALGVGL

Adenosine receptor A3 = biological target: T3, Adenosine receptor A3 (Homo sapiens, UniProt P0DMS8); experiment: Displacement of [3H]PSB11 from recombinant human adenosine A3 receptor expressed in CHO cells; assay type: cell-based
T3 sequence (P0DMS8 whole entry): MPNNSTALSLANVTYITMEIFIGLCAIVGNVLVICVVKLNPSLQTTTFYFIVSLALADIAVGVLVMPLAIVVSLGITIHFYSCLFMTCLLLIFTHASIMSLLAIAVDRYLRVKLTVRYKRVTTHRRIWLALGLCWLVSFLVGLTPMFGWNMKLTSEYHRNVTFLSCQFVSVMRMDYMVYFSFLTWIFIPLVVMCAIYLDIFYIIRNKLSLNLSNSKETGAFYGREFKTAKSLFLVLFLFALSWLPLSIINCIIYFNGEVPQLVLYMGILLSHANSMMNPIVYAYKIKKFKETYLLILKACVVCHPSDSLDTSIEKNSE

[2] = biological target: T4, Amine oxidase [flavin-containing] B (Homo sapiens, UniProt P27338); experiment: Inhibition of recombinant human MAOB expressed in baculovirus infected BTI insect cells using p-tyramine as substrate preincubated for 30 mins followed by substrate addition and measured over 45 mins by horseradish peroxidase-Amplex Red-coupled fluorometric assay
T4 sequence (P27338 whole entry): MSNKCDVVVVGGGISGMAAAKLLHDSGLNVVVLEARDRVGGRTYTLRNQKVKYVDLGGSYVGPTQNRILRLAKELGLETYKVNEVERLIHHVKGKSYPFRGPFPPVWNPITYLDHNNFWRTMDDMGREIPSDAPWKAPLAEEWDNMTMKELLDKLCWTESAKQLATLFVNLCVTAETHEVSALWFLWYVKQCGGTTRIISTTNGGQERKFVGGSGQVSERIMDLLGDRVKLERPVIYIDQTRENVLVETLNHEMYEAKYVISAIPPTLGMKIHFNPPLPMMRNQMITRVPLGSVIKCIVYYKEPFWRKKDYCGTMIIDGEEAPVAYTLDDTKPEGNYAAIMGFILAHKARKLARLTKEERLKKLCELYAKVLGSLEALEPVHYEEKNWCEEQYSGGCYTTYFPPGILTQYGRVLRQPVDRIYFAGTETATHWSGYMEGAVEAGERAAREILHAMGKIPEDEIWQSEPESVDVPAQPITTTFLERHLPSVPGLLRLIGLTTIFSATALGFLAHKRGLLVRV
Outline: (§1)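 Human recombinant MAO-A or MAO-B enzyme. Activity detected fluorometrically with the Amplex Red monoamine oxidase assay.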

Adenosine receptor A1 [3] = biological target: T5, Adenosine receptor A1 (Homo sapiens, UniProt P30542); experiment: Displacement of [3H]CCPA from recombinant human adenosine A1 receptor expressed in CHO cells; assay type: cell-based
T5 sequence (P30542 whole entry): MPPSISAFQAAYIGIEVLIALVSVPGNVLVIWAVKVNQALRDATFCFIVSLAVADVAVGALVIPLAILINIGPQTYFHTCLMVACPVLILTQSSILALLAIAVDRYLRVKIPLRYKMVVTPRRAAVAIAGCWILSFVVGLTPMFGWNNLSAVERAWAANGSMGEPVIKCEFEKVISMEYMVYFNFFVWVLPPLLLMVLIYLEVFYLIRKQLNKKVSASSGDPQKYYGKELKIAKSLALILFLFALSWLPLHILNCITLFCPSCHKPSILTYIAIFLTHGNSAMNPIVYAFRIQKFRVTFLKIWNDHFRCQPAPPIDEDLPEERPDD

[4] = biological target: T6, Adenosine receptor A1 (Homo sapiens) (UniProt P30542); experiment: Displacement of [3H]CCPA from recombinant human adenosine A1 receptor expressed in CHO cells at 1 uM relative to control; assay type: cell-based
T6 sequence (whole entry): T5 sequence (P30542 whole entry)
Outline: (§2)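 Purchased membranes of CHO cells expressing human A1 ([3H]CCPA) or human A3 ([3H]PSB-11). A single high compound concentration is screened first; for potent compounds, full inhibition curves spanning 3 orders of magnitude. At least three independent experiments.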

[5] = biological target: T7, Adenosine receptor A2b (Homo sapiens) (UniProt P29275); experiment: Displacement of [3H]PSB603 from recombinant human adenosine A2b receptor expressed in HEK293 cells at 1 uM relative to control; assay type: cell-based
T7 sequence (whole entry): T2 sequence (P29275 whole entry)
Outline: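 Purchased membranes of HEK cells expressing human A2A ([3H]MSX-2) or human A2B ([3H]PSB-603). A single high compound concentration is screened first; for potent compounds, full inhibition curves spanning 3 orders of magnitude. At least three independent experiments.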

[6] = biological target: T8, Adenosine receptor A3 (Homo sapiens) (UniProt P0DMS8); experiment: Displacement of [3H]PSB11 from recombinant human adenosine A3 receptor expressed in CHO cells at 1 uM relative to control; assay type: cell-based; outline: as §2
T8 sequence (whole entry): T3 sequence (P0DMS8 whole entry)

[7] = biological target: T9, Amine oxidase [flavin-containing] A (Homo sapiens, UniProt P21397); experiment: Inhibition of recombinant human MAOA expressed in baculovirus infected BTI insect cells using p-tyramine as substrate preincubated for 30 mins followed by substrate addition and measured over 45 mins by horseradish peroxidase-Amplex Red-coupled fluorometric assay; outline: as §1
T9 sequence (P21397 whole entry): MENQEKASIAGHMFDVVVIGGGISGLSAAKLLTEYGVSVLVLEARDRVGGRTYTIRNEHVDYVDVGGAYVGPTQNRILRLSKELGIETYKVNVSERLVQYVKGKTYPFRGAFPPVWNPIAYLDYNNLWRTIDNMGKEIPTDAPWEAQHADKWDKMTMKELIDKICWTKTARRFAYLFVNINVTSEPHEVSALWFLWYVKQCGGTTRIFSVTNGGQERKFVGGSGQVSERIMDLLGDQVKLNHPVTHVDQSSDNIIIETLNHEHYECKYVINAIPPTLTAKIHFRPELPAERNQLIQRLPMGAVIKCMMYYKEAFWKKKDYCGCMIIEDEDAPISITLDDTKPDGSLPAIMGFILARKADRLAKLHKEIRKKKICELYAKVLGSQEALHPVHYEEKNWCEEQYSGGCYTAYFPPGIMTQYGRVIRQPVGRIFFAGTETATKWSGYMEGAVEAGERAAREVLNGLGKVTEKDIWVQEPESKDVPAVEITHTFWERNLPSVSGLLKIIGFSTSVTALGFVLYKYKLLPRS

[8] = biological target: T9, Amine oxidase [flavin-containing] A; experiment: Inhibition of recombinant human MAOA expressed in baculovirus infected BTI insect cells at 1 to 100 uM using p-tyramine as substrate preincubated for 30 mins followed by substrate addition and measured over 45 mins by horseradish peroxidase-Amplex Red-coupled fluorometric assay relative to control; details: 0.75 h; outline: as §1

Sequence of Adenosine receptor A2a (P29274 whole entry): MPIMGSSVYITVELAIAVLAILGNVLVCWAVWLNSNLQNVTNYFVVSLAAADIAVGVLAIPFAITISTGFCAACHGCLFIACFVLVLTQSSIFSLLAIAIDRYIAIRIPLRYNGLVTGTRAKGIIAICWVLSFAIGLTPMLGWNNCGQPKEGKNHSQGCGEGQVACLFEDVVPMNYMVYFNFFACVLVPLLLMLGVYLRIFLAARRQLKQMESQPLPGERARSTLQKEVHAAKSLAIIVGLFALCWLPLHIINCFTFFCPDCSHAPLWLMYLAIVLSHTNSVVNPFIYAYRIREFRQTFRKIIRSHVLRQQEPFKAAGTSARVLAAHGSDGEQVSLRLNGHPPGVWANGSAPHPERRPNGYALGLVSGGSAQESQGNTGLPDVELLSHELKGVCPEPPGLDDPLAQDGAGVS

SMILES	Ki (Adenosine receptor A1 [1]) [nM]	Ki (Adenosine receptor A2a) [nM]	Ki (Adenosine receptor A2b) [nM]	Ki (Adenosine receptor A3) [nM]	IC50 [2] [nM]	Ki (Adenosine receptor A1 [3]) [nM]	inhibition [4] [%]	inhibition [5] [%]	inhibition [6] [%]	IC50 [7] [nM]	inhibition (INH) [8] [%]
Cn1c(=O)c2c(nc3n2CCCN3Cc2cc(Br)ccc2F)n(C)c1=O	486	> 1000	> 1000	> 1000	1180	–	–	–	–	–	–
COc1ccccc1CN1CCCCn2c1nc1c2c(=O)n(C)c(=O)n1C	–	959	> 1000	> 1000	1920	> 1000	13	16	19	> 1000	2
COc1ccc(Cl)c(CN2CCCn3c2nc2c3c(=O)n(C)c(=O)n2C)c1F	927	627	–	–	840	–	–	–	–	> 100000	16
COc1ccc(CN2CCCn3c2nc2c3c(=O)n(C)c(=O)n2C)cc1Cl	> 1000	8000	> 1000	> 1000	407	–	–	–	–	> 100000	38
Cn1c(=O)c2c(nc3n2CCCN3Cc2ccc(Cl)cc2F)n(C)c1=O	4900	8910	> 1000	> 1000	377	–	–	–	–	> 1000	2
Cn1c(=O)c2c(nc3n2CCCN3Cc2cc(Cl)ccc2Cl)n(C)c1=O	3020	> 1000	> 1000	> 1000	758	–	–	–	–	–	–
Cn1c(=O)c2c(nc3n2CCCN3Cc2ccccc2F)n(C)c1=O	1780	1210	> 1000	> 1000	583	–	–	–	–	> 1000	-1
Cn1c(=O)c2c(nc3n2CCCN3Cc2ccc(C(C)(C)C)cc2)n(C)c1=O	–	–	–	–	1350	–	–	–	–	–	–
Cn1c(=O)c2c(nc3n2CCCN3Cc2ccc(F)cc2Cl)n(C)c1=O	> 1000	> 1000	> 1000	> 1000	411	–	–	–	–	–	–
Cn1c(=O)c2c(nc3n2CCCN3Cc2cc(C(F)(F)F)ccc2Cl)n(C)c1=O	931	> 1000	> 1000	> 1000	1070	–	–	–	–	–	–
Cn1c(=O)c2c(nc3n2CCCN3Cc2cccc(Br)c2)n(C)c1=O	965	1700	> 1000	> 1000	396	–	–	–	–	> 1000	-1
Cn1c(=O)c2c(nc3n2CCCN3Cc2ccc(Br)cc2F)n(C)c1=O	4130	> 1000	> 1000	> 1000	426	–	–	–	–	> 1000	-2

Continued, values first:

Ki (Adenosine receptor A1 [1]) [nM]	Ki (Adenosine receptor A2a) [nM]	Ki (Adenosine receptor A2b) [nM]	Ki (Adenosine receptor A3) [nM]	IC50 [2] [nM]	Ki (Adenosine receptor A1 [3]) [nM]	inhibition [4] [%]	inhibition [5] [%]	inhibition [6] [%]	IC50 [7] [nM]	inhibition (INH) [8] [%]	SMILES
–	> 1000	> 1000	> 1000	171	> 1000	23	43	20	> 1000	-6	Cn1c(=O)c2c(nc3n2CCCCN3Cc2ccc(F)c(Br)c2)n(C)c1=O
4360	8270	> 1000	> 1000	346	–	–	–	–	> 1000	1	Cn1c(=O)c2c(nc3n2CCCN3Cc2ccc(F)c(Br)c2)n(C)c1=O
–	> 1000	> 1000	> 1000	364	> 1000	13	13	10	> 1000	6	Cn1c(=O)c2c(nc3n2CCCCN3Cc2ccc(Cl)cc2)n(C)c1=O
> 1000	> 1000	> 1000	> 1000	264	–	–	–	–	> 100000	9	Cn1c(=O)c2c(nc3n2CCCN3Cc2ccc(Cl)c(F)c2)n(C)c1=O
–	767	> 1000	> 1000	275	> 1000	21	43	42	> 1000	3	Cn1c(=O)c2c(nc3n2CCCCN3Cc2ccccc2Br)n(C)c1=O
1910	> 1000	> 1000	> 1000	313	–	–	–	–	> 100000	17	Cc1cccc(CN2CCCn3c2nc2c3c(=O)n(C)c(=O)n2C)c1
> 1000	> 1000	> 1000	> 1000	310	–	–	–	–	> 1000	2	Cn1c(=O)c2c(nc3n2CCCN3Cc2ccc(Cl)c(C(F)(F)F)c2)n(C)c1=O
–	> 1000	> 1000	> 1000	371	651	–	41	26	> 1000	6	Cn1c(=O)c2c(nc3n2CCCCN3Cc2cccc(Br)c2)n(C)c1=O
